CSC inhib: blocks cancer stem cells | cancer stem cell-like cells viability, luminescence | inhibition, % at 7.5 µM | 1.1% of 300,000 active | AID 2717; in the data active = inhibition above about 75%; tested in HMLE shEcad cells
PglD inh: inhibitors of Campylobacter jejuni PglD acetyltransferase | purified PglD enzyme, DTNB colorimetric CoA detection | inhibition, % at 12.5 µM | 0.098% of 360,000 active; in the data active = inhibition above about 16%, passing the limit was not always enough
PfHsp90 yeast 2: reduces growth (ATP signal) of yeast expressing P. falciparum Hsp90; S. cerevisiae expressing PfHsp90, BacTiter-Glo ATP, 48 h; yeast lacking PDR1 and PDR3 efflux regulators; inhibition, % at 9.4 µM; 0.32% of 310,000 active; AID 504621;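 active = every replicate shows inhibition above about 80%, whatever the replicate mean, limit read from the data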;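 note: 0% = DMSO neutral controls and 100% = 20 µM radicicol positive controls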
Rtt109 HAT inh: inhibitors of Candida albicans Rtt109/Vps75 histone acetyltransferase. inhibition, % at 34.9 µM. Q5AAJ8. purified Rtt109/Vps75, ThioGlo CoA-SH fluorescence, 4 h. 0.16% of 330,000 active;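 active = inhibition of at least 50% in every replicate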
Target sequence (Q5AAJ8 whole entry, looked up): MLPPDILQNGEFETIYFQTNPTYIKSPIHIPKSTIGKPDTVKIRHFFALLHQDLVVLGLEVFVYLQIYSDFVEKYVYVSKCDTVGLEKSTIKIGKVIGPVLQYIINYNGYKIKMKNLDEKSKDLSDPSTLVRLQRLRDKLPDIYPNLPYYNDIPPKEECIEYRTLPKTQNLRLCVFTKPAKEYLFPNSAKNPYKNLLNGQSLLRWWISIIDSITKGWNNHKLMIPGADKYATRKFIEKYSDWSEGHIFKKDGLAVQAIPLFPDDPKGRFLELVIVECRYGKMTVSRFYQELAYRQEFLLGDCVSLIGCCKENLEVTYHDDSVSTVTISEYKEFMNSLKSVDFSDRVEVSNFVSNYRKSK
SKKanGAS inh: blocks kanamycin growth of S. pyogenes SKKanGAS strain; BacTiter-Glo, 6 h; inhibition, % at 7.5 µM; 1.3% of 300,000 active;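 active = mean replicate score, as percent of positive control median, at least 50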;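 note: strain carries kanamycin resistance gene driven by streptokinase promoter and grows in 40 µg/ml kanamycin; loss of luminescence reflects streptokinase promoter inhibition or plain growth inhibition; 0% = median of DMSO wells and 100% = positive control at its reference dose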
FN deposition inh: fibronectin deposition inhibition; AH1F fibroblasts, Alexa488-fibronectin deposition fluorescence, overnight; inhibition, % at 12.6 µM; 0.086% of 350,000 active;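 active = mean inhibition across replicates of 30% or more, regardless of how many single replicates reach that level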;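 note: positive control wells lacked labelled fibronectin entirely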
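Assay system: AH1F fibroblasts / Quantity: 10000 cells per well / Medium: DMEM plus 2% serum, read in PBS / Reagent: labelled fibronectin 24 nM / Dosing: single dose, pinned / Times: 1 h cell attachment, overnight exposure to compound and label / Signal: fluorescence, ex 485 nm, em 525 nm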
* = called active by the depositor; ? = inconclusive; nt = no result shown. The list is not random: actives were taken first. Their share in the collection is about 1.7%.

SMILES	CSC inhib	PglD inh	PfHsp90 yeast 2	Rtt109 HAT inh	SKKanGAS inh	FN deposition inh
COc1ccc(-c2csc(NC(=O)c3ccccc3NS(=O)(=O)c3ccc(F)c(F)c3)n2)cc1	114.0*	-0.7	-5.3	12.1	84.0*	16.7
O=C(Nc1ccccc1C(=O)O)c1cccc(NC(=O)c2ccc(Br)o2)c1	11.1	-1.5	8.7	5.0	83.2*	nt
CNC(=O)C[C@@H]1CC[C@@H]2[C@H](COC[C@H](O)CN2Cc2ccncc2)O1	nt	-1.1	nt	nt	nt	-15.5
Nc1nc(-c2ccccc2)c(N=Nc2ccccc2Cl)s1	-6.2	nt	-15.0	-12.0	-6.0	17.2
N=c1c2c(ncn1CCCO)Oc1ccc3ccccc3c1C2c1ccccc1 (centres undefined)	14.6	-1.5	nt	nt	5.5	-1.4
CCOC(=O)c1c(C)[nH]c(C(=O)C(C)OC(=O)c2cccc(OCc3c(C)noc3C)c2)c1C (centres undefined)	7.0	-2.1	-4.5	3.5	50.1*	nt
CN(CCO)c1cc(Sc2nc3ccccc3s2)c2nonc2c1[N+](=O)[O-]	103.4*	-2.9	5.6	-1.4	67.3*	nt
C(=N\Nc1nc2ccccc2[nH]1)/c1ccccc1	-4.1	-0.6	12.9	-2.4	14.9	1.2
O=C(NNc1ccccc1)C(=O)N1CCCCC1	110.8*	nt	-8.2	7.2	0.6	0.4
Cc1cc(C)c2c(N=NN(C)C)[nH]nc2n1	1.3	0.5	103.9*	-3.5	6.8	nt
COc1cc(OC)c(NC(=O)c2sc3ncn(CC(=O)N4CCN(c5ccccn5)CC4)c(=O)c3c2C)cc1Cl	19.4	-1.8	-4.8	-3.5	50.3*	2.4
O=C(N/N=C/c1ccc(-c2ccc(Cl)c(C(=O)O)c2)o1)c1cc2c(ccc3ccccc32)o1	1.6	nt	-28.6	19.1	61.2*	0.7
O=C(C[C@@H]1CC[C@@H]2[C@H](COC[C@H](O)CN2C(=O)c2ccc3c(c2)OCO3)O1)NC1Cc2ccccc2C1	nt	0.2	nt	nt	nt	-1.3
O=C(Nc1ccc(OCC(F)(F)C(F)F)c(C(F)(F)F)c1)c1ccccc1	68.4	-1.7	-10.7	-1.8	8.9	nt
Cc1noc(C)c1NC(=O)N(C)C[C@H]1Oc2ccc(N(C)C)cc2C(=O)N([C@@H](C)CO)C[C@H]1C	nt	3.4	nt	nt	nt	nt
O=C(Nc1cccc(-c2ccc(N3CCOCC3)nn2)c1)c1ccccc1Cl	nt	-7.7	nt	10.4	50.4*	-8.6
CCC(C)c1ccc(NC(=O)COc2c(F)c(F)c(C(F)(F)F)c(F)c2F)cc1 (centres undefined)	61.0	nt	-12.2	23.8	67.0*	nt
CCn1c(CCc2ccccc2)n[nH]c1=S	5.6	nt	4.3	-14.3	2.4	nt
Oc1ccccc1/C=N/NC(=S)NC1CC2C=CC1C2 (centres undefined)	53.6	nt	-45.8	6.7	91.5*	6.3
CCc1cc2ccc(C)cc2nc1SCC(=O)c1ccc(NC(C)=O)cc1	87.4*	-4.0	-8.5	0.1	2.2	nt
C[C@H](CO)N1C[C@H](C)[C@H](CN(C)C(=O)Nc2ccc3c(c2)OCO3)OCCCC[C@H](C)Oc2ccc(NC(=O)Nc3ccccc3)cc2C1=O	nt	-0.7	nt	nt	nt	-0.8
CCOc1ccc(/C=N/NC(=O)COc2ccccc2-c2ccccc2)cc1	77.8*	-10.0	-6.6	-4.1	22.5	-0.1
COc1ccc(CNC(=S)NC2CCCC2)cc1	17.2	2.0	11.7	-2.9	2.4	nt
CCNC(=S)N/N=C/c1cn(Cc2ccccc2F)c2ccccc12	30.8	nt	-48.3	-5.4	-6.4	6.0
Cc1ccc(NC(=S)N(CCCN2CCCC2)Cc2cccn2Cc2ccc(Cl)cc2)cc1C	69.9	-1.7	-34.6	61.8*	0.8	7.5
SMILES	CSC inhib	PglD inh	PfHsp90 yeast 2	Rtt109 HAT inh	SKKanGAS inh	FN deposition inh
CO[C@H]1CN(C)C(=O)c2cc(NC(=O)C3CC3)ccc2OC[C@H](C)N(C(=O)c2cccnc2)C[C@H]1C	nt	3.8	nt	nt	nt	-3.0
C/C=C/n1ccnc1CC(O)(c1ccccc1)c1ccc(C)cc1 (centres undefined)	-6.9	nt	-2.4	60.1*	-0.2	1.4
CC[C@@H](C)[C@H](CNC)NC[C@@H](Cc1cccc2ccccc12)NCCc1cccc(C(F)(F)F)c1	?	1.3	-0.4	19.4	98.6*	6.2
COc1ccc(/C=N/Nc2nc(Nc3ccccc3)nc(N3CCCC3)n2)cc1	-0.3	nt	-11.3	2.1	55.7*	-2.1
COc1ccc([N+](=O)[O-])c(S(=O)(=O)c2ccc(Cl)cc2)n1	39.0	11.2	109.0*	8.6	0.2	17.4
CN(C)CCCN(C(=O)CCOc1ccccc1)c1nc2c(F)cccc2s1	nt	nt	-37.7	98.4*	-4.6	-3.7
O=C(N/N=C\c1cc(Cl)ccc1O)c1ccc(S(=O)(=O)N2CCCCC2)cc1	-3.8	-7.8	4.7	1.8	120.6*	25.4
CCCNC(=O)N[C@H]1C=C[C@H](CC(=O)NC2CCC2)O[C@H]1CO	nt	-0.5	nt	nt	nt	-19.7
Fc1ccc(N/N=C/c2ccncc2)c(F)c1	89.9*	2.4	-2.9	-0.8	-0.1	27.4
O=C(NCc1ccc(Cl)cc1)c1cccc(NC(=O)c2ccccc2)c1	111.5*	nt	-2.2	-5.7	7.6	4.3
O=[N+]([O-])c1cccc(C=NNc2ccc3ccccc3n2)c1O	nt	nt	137.1*	-1.3	nt	14.9
O=C(Cc1cccs1)NNC(=S)NCc1ccc(Cl)cc1	-0.1	-3.1	-7.6	6.0	-16.9	nt
COc1ccccc1Cn1nnc2c(=O)[nH]c(C3CCN(C(=O)c4ccc(F)cc4)CC3)nc21	0.7	-7.5	-8.4	0.9	0.1	nt
CCOC(=O)c1c(C)oc2c1c(C(c1ccccc1)N1CCOCC1)c(O)c1ccccc12 (centres undefined)	56.8	-4.9	nt	-2.1	66.7*	-0.6
Cc1noc(C)c1COC(=O)CCCNC(=O)c1ccc(Cl)cc1	3.6	-0.2	6.1	7.0	-3.7	-15.5
COc1cccc2sc(Nc3nnc(-c4cccs4)o3)nc12	63.5	0.4	nt	-4.3	91.9*	7.6
COc1ccc(-c2cc(C(F)(F)F)c3c(N)c(C(=O)NCCSC)sc3n2)cc1	5.4	0.9	-0.9	-6.8	16.5	-29.6
O=c1c2c(n3nnnc3n1-c1ccccc1)-c1ccccc1CC21CCCC1	3.3	8.5	9.0	-13.7	0.4	nt
Cc1ccccc1CSc1ccc(-c2ccc3c(c2)OCO3)nn1	87.4*	2.0	17.6	-5.6	-9.0	7.8
CNC[C@@H]1Oc2ccc(NS(=O)(=O)c3c(C)noc3C)cc2CC(=O)N([C@H](C)CO)C[C@H]1C	nt	3.9	nt	nt	nt	-12.0
